Values after ≈ are worked out from the molar mass of the structure shown. Blank lines part the entries; values can stand above or below the compound they belong to. Active and inactive are the calls of the source. No cut-off for these calls is given here.
Columns and labels:
[1] = molecular target: T1, DNA repair nuclease/redox regulator APEX1 (Homo sapiens, UniProt P27695); assay: Inhibition of human recombinant APE1 after 15 mins by fluorescence based HTS assay
Outline: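 APE1 inhibition was measured in the fluorescence-based qHTS format at up to 57 µM. IC50 is the average of three separate experiments.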

[2] = molecular target: T1, DNA repair nuclease/redox regulator APEX1; assay: Inhibition of recombinant APE1 using […]-5'-AP-DNA as substrate incubated for 15 mins prior to substrate addition measured after 5 mins by PAGE analysis
[3] = molecular target: T1, DNA repair nuclease/redox regulator APEX1; assay: Inhibition of APE1 in human HeLa whole cell extract using […]-5'-AP-DNA as substrate assessed as activity remaining at 100 uM incubated for 15 mins prior to substrate addition measured after 5 mins by PAGE analysis relative to control
Outline: (§1)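 HeLa whole cell extract (300 ng; KCl-extracted hypotonic lysate) was preincubated with inhibitor for 15 min at room temperature, at 100 µM or at 0–100 µM. Then 0.5 pmol 32P AP-DNA was added for 5 min at 37 °C. Samples were run on denaturing PAGE, and incision is reported relative to the no-inhibitor control, from three independent measurements.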

[4] = molecular target: T1, DNA repair nuclease/redox regulator APEX1; assay: Inhibition of human APE1 expressed in Escherichia coli rosetta using fluorescein-dabcyl-containing oligonucleotide as substrate after 5 mins by fluorescence spectrophotometry
[5] = molecular target: T1, DNA repair nuclease/redox regulator APEX1; assay: Competitive inhibition of recombinant APE1 using […]-5'-AP-DNA as substrate incubated for 15 mins prior to substrate addition measured after 5 mins by Lineweaver-Burk plot analysis
Outline: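 APE1 (~28 pM) was incubated with 0, 5, 10 or 20 µM inhibitor for 15 min at room temperature. 32P AP-DNA was added at 5–100 nM, followed by 5 min at 37 °C and denaturing PAGE. Velocities were measured, and KM and kcat came from Lineweaver–Burk plots.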

[6] = molecular target: T1, DNA repair nuclease/redox regulator APEX1; assay: Competitive inhibition of recombinant APE1 using […]-5'-AP-DNA as substrate assessed as decrease in APE1-DNA complex formation incubated for 10 mins prior to substrate addition measured after 5 mins by electrophoretic mobility shift assay
Outline: (§2)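 APE1 (~28 nM) was preincubated without inhibitor (1% DMSO) or with 1, 3, 10, 30 or 100 µM inhibitor for 10 min on ice. Then 100 fmol (10 nM) 32P AP-DNA was added for 5 min on ice. Complexes were resolved on an 8% native gel and quantified by phosphorimager relative to control, in three independent replicates.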

[7] = molecular target: T1, DNA repair nuclease/redox regulator APEX1; assay: Competitive inhibition of recombinant APE1 using […]-5'-AP-DNA as substrate assessed as decrease in APE1-DNA complex formation at 30 uM incubated for 10 mins prior to substrate addition measured after 5 mins by electrophoretic mobility shift assay; outline: as §2
[8] = molecular target: T1, DNA repair nuclease/redox regulator APEX1; assay: Competitive inhibition of recombinant APE1 using […]-5'-AP-DNA as substrate assessed as decrease in APE1-DNA complex formation at 10 to 100 uM preincubated with substrate for 15 mins prior to enzyme addition measured after 5 mins by electrophoretic mobility shift assay
[9] = molecular target: T1, DNA repair nuclease/redox regulator APEX1; assay: Inhibition of APE1 in human HeLa cells assessed as accumulation of genomic AP sites at 7.5 uM after 24 hrs by aldehyde reactive probe-based assay relative to control; type: cell-based
Outline: (§3)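 HeLa cells at 80% confluency were treated for 24 h at 37 °C with DMSO, 275 µM MMS, or 7.5 µM inhibitor, alone or combined with MMS. Genomic DNA (100 ng/µL) was labelled with Aldehyde Reactive Probe and AP sites were quantified, in triplicate. Significance was tested by Student's t test.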

[10] = molecular target: T1, DNA repair nuclease/redox regulator APEX1; assay: Inhibition of APE1 activity in human HeLa cells assessed as fold increase in genomic AP site accumulation after 24 hrs by aldehyde reactive probe-based assay in presence of methyl methanesulfonate; type: cell-based; outline: as §3
[11] = system: HeLa; assay: Potentiation of methyl methanesulfonate cytotoxic activity against human HeLa cells assessed as decrease in cell viability at 5 to 10 uM after 24 hrs by CellTiterGlo assay; type: functional, cell-based
Outline: (§4)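 HeLa cells were seeded at 6K per well in DMEM/10% FBS and attached overnight. The medium was replaced with compound (5–30 µM) with or without MMS (0.4 mM) or TMZ (1 mM), followed by 24 h at 37 °C. Viability was read with CellTiter-Glo luminescence relative to DMSO, in duplicate. Combination values were normalized to the alkylating agent alone.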

[12] = system: HeLa; assay: Potentiation of temozolomide cytotoxic activity against human HeLa cells assessed as decrease in cell viability at 5 to 10 uM after 24 hrs by CellTiterGlo assay; type: functional, cell-based; outline: as §4
[13] = system: HeLa; assay: Cytotoxicity against human HeLa cells at 15 uM after 24 hrs by CellTiterGlo assay; type: functional; outline: as §4
[14] = system: HeLa; assay: Potentiation of methyl methanesulfonate cytotoxic activity against human HeLa cells assessed as decrease in cell viability at 1 to 2 uM incubated for 8 hrs measured after 56 hrs post compound wash-out by Hoechst 33342 staining-based assay; type: functional
[15] = system: HeLa; assay: Potentiation of temozolomide cytotoxic activity against human HeLa cells assessed as decrease in cell viability at 1 to 2 uM incubated for 8 hrs measured after 56 hrs post compound wash-out by Hoechst 33342 staining-based assay; type: functional
[16] = Aqueous kinetic solubility of the compound in PBS at pH 7.4; type: physicochemical; details: read-out: Kinetic_solubility
[17] = molecular target: CYP2D6 (Homo sapiens, UniProt P10635); assay: Inhibition of CYP2D6 at 10 uM; type: ADME
CYP2D6, sequence (P10635 whole entry): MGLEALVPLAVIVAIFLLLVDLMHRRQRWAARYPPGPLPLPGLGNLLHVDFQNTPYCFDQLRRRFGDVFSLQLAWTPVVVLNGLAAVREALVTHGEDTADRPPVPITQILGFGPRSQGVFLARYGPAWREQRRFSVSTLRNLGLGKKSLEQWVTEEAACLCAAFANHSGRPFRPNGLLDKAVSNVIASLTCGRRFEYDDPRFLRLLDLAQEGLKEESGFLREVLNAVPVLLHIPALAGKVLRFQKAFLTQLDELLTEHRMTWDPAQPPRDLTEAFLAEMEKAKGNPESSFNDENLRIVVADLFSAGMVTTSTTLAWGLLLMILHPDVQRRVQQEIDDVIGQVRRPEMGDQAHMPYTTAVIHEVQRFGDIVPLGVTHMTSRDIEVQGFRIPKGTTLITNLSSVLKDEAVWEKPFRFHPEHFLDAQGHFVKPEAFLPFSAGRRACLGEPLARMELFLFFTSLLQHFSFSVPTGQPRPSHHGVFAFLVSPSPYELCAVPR

[18] = molecular target: CYP3A4 (Homo sapiens, UniProt P08684); assay: Inhibition of CYP3A4 at 10 uM; type: ADME
CYP3A4, sequence (P08684 whole entry): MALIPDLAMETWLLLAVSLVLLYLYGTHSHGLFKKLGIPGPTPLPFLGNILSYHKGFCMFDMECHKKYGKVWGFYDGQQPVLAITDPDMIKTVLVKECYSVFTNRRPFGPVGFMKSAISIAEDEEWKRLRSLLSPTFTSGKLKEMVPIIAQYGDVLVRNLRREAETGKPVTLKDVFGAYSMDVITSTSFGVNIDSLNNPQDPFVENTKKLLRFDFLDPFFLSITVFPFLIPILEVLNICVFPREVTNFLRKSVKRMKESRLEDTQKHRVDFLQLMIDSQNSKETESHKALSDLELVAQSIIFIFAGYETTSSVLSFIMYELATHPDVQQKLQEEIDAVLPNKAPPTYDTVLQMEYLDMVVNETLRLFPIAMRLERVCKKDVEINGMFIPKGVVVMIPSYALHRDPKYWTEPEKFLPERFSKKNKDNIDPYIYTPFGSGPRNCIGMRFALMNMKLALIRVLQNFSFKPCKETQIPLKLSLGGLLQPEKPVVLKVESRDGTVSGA

[19] = system: Liver; assay: Half life in mouse liver microsomes; type: ADME, Microsome
Outline: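 Stability in mouse liver microsomes reported as T1/2. Done by a contract lab, and values are the average of two experiments.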

[20] = Chemical stability of the compound in PBS at pH 7.4 assessed as compound remaining after 48 hrs; type: physicochemical; details: buffer, pH 7.4, 48 h
Outline: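 The compound was held in PBS pH 7.4 and the percent remaining was measured after 48 h. Done by a contract lab, and values are the average of two experiments.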

[21] = system: Plasma; assay: Half life in mouse plasma; type: ADME, cell-free
Outline: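 Stability in mouse plasma reported as T1/2. Done by a contract lab, and values are the average of two experiments.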

[22] = system: Mus musculus; assay: Toxicity in CD1 mouse assessed as adverse effect at 30 mg/kg, ip after 24 hrs; type: organism-based; set-up: dose 30 mg/kg, route intraperitoneal; details: in vivo
Outline: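 Male CD1 mice, 6–8 weeks old, were given 30 mg/kg IP in PEG/Cremophor EL saline vehicle.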

[23] = system: Plasma; assay: Half life in CD1 mouse plasma at 30 mg/kg, ip; type: ADME, organism-based; set-up: dose 30 mg/kg, route intraperitoneal; details: in vivo
Outline: (§5)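 Male CD1 mice, 6–8 weeks old, n = 3, were given 30 mg/kg IP in 50% PEG 200 or PEG 400 plus 10% Cremophor EL in saline. Cardiac-puncture blood was taken at 0.25, 0.5, 1, 2, 4, 8, 12 and 24 h, with heparin plasma. Brain values were multiplied by 5, and LC/MS/MS was used. The brain/plasma ratio is the average over the 8 time points.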

[24] = system: Brain; assay: Half life in CD1 mouse brain at 30 mg/kg, ip; type: ADME, organism-based; set-up: dose 30 mg/kg, route intraperitoneal; details: in vivo; outline: as §5
[25] = system: Plasma; assay: Cmax in CD1 mouse plasma at 30 mg/kg, ip; type: ADME, organism-based; set-up: dose 30 mg/kg, route intraperitoneal; details: in vivo; outline: as §5
[26] = system: Brain; assay: Cmax in CD1 mouse brain at 30 mg/kg, ip; type: ADME, organism-based; set-up: dose 30 mg/kg, route intraperitoneal; details: in vivo; outline: as §5
[27] = system: Plasma; assay: Tmax in CD1 mouse plasma at 30 mg/kg, ip; type: ADME, organism-based; set-up: dose 30 mg/kg, route intraperitoneal; details: in vivo; outline: as §5
[28] = system: Brain; assay: Tmax in CD1 mouse brain at 30 mg/kg, ip; type: ADME, organism-based; set-up: dose 30 mg/kg, route intraperitoneal; details: in vivo; outline: as §5
[29] = molecular target: T1, DNA repair nuclease/redox regulator APEX1; assay: Inhibition of APE1 in human HeLa whole cell extract using […]-5'-AP-DNA as substrate at 10 uM incubated for 15 mins prior to substrate addition measured after 5 mins by PAGE analysis; outline: as §1
[30] = system: HeLa; assay: Potentiation of methyl methanesulfonate cytotoxic activity against human HeLa cells assessed as decrease in cell viability at 10 to 15 uM after 24 hrs by CellTiterGlo assay; type: functional, cell-based; outline: as §4
[31] = system: HeLa; assay: Potentiation of temozolomide cytotoxic activity against human HeLa cells assessed as decrease in cell viability at 10 to 15 uM after 24 hrs by CellTiterGlo assay; type: functional, cell-based; outline: as §4
[32] = system: HeLa; assay: Cytotoxicity against human HeLa cells at 30 uM after 24 hrs by CellTiterGlo assay; type: functional; outline: as §4
[33] = system: HeLa; assay: Potentiation of methyl methanesulfonate cytotoxic activity against human HeLa cells assessed as decrease in cell viability at 2.5 to 5 uM incubated for 8 hrs measured after 56 hrs post compound wash-out by Hoechst 33342 staining-based assay; type: functional
[34] = system: HeLa; assay: Potentiation of temozolomide cytotoxic activity against human HeLa cells assessed as decrease in cell viability at 2.5 to 5 uM incubated for 8 hrs measured after 56 hrs post compound wash-out by Hoechst 33342 staining-based assay; type: functional
[35] = molecular target: T1, DNA repair nuclease/redox regulator APEX1; assay: Inhibition of APE1 in human HeLa cells assessed as accumulation of genomic AP sites […] after 24 hrs by aldehyde reactive probe-based assay relative to control; type: cell-based
Outline: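 HeLa cells at 80% confluency were exposed for 24 h at 37 °C to DMSO, 275 µM MMS, or 7.5 µM inhibitor, each alone, or to 275 µM MMS plus 7.5 µM inhibitor. Genomic DNA was isolated and adjusted to 100 ng/µL. 10 µL was labelled with aldehyde reactive probe (biotin-hydrazide reagent) and AP sites were quantified by kit. Samples ran in triplicate and were compared with a Student's t test.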

T1 sequence (P27695 whole entry): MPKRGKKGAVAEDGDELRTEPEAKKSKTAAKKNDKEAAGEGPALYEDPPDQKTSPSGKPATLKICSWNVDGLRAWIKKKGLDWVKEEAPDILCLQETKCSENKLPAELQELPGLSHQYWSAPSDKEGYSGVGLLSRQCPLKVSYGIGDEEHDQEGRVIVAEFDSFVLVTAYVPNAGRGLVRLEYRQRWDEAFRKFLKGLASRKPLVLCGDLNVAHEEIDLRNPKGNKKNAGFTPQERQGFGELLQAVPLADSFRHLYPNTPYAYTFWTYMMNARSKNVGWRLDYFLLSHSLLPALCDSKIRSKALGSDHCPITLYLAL

Structure (SMILES): CC(=O)Nc1sc2c(c1-c1nc3ccccc3o1)CCN(C(C)C)C2
IC50 [1]: 20.4 µM
IC50 [2]: 13 µM
Activity [3]: 12%

Structure (SMILES): Cc1cc(C)c2c(N)c3cccc(C)c3nc2n1
IC50 [1]: 32 µM
IC50 [4]: 32 µM

Structure (SMILES): CC(=O)Nc1sc2c(c1-c1nc3ccccc3s1)CCCN(C(C)C)C2
IC50 [1]: 12.9 µM
IC50 [2]: 14 µM
Activity [3]: 14%

Structure (SMILES): CC(=O)Nc1sc2c(c1-c1nc3ccccc3s1)CCN(C(C)C)CC2
IC50 [1]: 17.6 µM
IC50 [2]: 13 µM
Activity [3]: 1.1%

Structure (SMILES): COS(C)(=O)=O
inhibition [35]: Active

Continued, in another order:

IC50 [1]: 3.1 µM
IC50 [2]: 4 µM
Activity [3]: 57%
Structure (SMILES): CC(=O)Nc1sc2c(c1-c1nc3ccccc3s1)CN(C(C)C)C2

IC50 [1]: 2.9 µM
IC50 [2]: 3 µM
Activity [3]: 15%
Structure (SMILES): CC(=O)Nc1sc2c(c1-c1nc(-c3ccccc3)cs1)CCN(C(C)C)C2

IC50 [1]: 3.8 µM
IC50 [2]: 4 µM
Activity [3]: 38%
Structure (SMILES): O=C(Nc1sc2c(c1-c1nc3ccccc3s1)CCNC2)C(F)F

IC50 [1]: 2 µM
IC50 [2]: 12 µM
Activity [3]: 0.6%
inhibition [5]: Active
inhibition [6]: Dose-dependent effect
inhibition [7]: Active
inhibition [8]: Active
inhibition [9]: Active
fold change (FC) [10]: 3
solubility kinetic [16]: 20.4 µM (≈ 7.58 µg/mL)
inhibition at 10 µM [17]: 0%
inhibition at 10 µM [18]: 53%
t1/2 [19]: 80 min
Stability [20]: 100%
t1/2 [21]: > 250 min
t1/2 [23]: 2.1 h
t1/2 [24]: 1 h
Cmax [25]: 16 µM
Cmax [26]: 217 µM
Tmax [27]: 15 min
Tmax [28]: 15 min
Structure (SMILES): CC(=O)Nc1sc2c(c1-c1nc3ccccc3s1)CCN(C(C)C)C2
Activity [11]: Active
Activity [12]: Active
Activity [13]: 50%
Activity [14]: Active
Activity [15]: Active
Activity [22]: Non-toxic

IC50 [1]: 2.9 µM
IC50 [2]: 5 µM
Activity [3]: 1.4%
Structure (SMILES): CC(=O)Nc1sc2c(c1-c1nc3ccccc3s1)CCNC2

IC50 [1]: 3.3 µM
Activity [3]: 0.1%
inhibition [29]: Active
inhibition [5]: Active
inhibition [6]: Dose-dependent effect
inhibition [7]: Active
inhibition [8]: Active
inhibition [9]: Active
fold change (FC) [10]: 3
solubility kinetic [16]: 51.6 µM (≈ 16.3 µg/mL)
inhibition at 10 µM [17]: 39%
inhibition at 10 µM [18]: 50%
t1/2 [19]: 7.8 min
Stability [20]: 100%
t1/2 [21]: 213 min
t1/2 [23]: 5 h
t1/2 [24]: 2.5 h
Cmax [25]: 36 µM
Cmax [26]: 92 µM
Tmax [27]: 15 min
Tmax [28]: 15 min
Structure (SMILES): CC(=O)Nc1sc2c(c1-c1nc3ccccc3s1)CNC2
Activity [30]: Active
Activity [31]: Active
Activity [32]: 50%
Activity [33]: Active
Activity [34]: Active
Activity [22]: Non-toxic

IC50 [1]: 3.8 µM
IC50 [2]: 5 µM
Activity [3]: 26%
Structure (SMILES): CC(=O)Nc1sc2c(c1-c1nc3ccccc3s1)CCN(C)C2
